# Screens: PubChem BioAssay, several laboratories
# This is a sample that favours compounds with a hit; in the whole collection about 3.9% have one here.
# TAAR1 agonist: human TAAR1 agonists, primary screen, Fluo-8 calcium fluorescence, CHO RD-HGA16 cells; vehicle wells 0%, saturating PEA agonist 100%; AID 624467, 2012; 0.99% of 360,000 active; Trace amine-associated receptor 1 (Homo sapiens), Q96RJ0; activation, % at 3 µM;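 active = activation above the mean activation of all test compounds in the run plus 3 SD, cut at about 38% in these data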
# Target sequence (Q96RJ0 whole entry, looked up): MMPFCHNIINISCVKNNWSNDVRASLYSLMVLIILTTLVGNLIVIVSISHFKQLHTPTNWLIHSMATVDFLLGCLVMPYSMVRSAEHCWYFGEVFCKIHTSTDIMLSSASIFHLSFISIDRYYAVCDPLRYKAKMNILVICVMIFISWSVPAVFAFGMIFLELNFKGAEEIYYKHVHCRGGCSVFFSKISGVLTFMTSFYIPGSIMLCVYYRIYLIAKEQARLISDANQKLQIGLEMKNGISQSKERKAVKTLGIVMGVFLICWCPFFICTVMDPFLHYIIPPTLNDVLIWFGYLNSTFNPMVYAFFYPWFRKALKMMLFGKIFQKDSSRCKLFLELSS
#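 Test system: RD-HGA16 (CHO) cells co-expressing Gα16 and hTAAR1 | Doses: Single dose, 3 µM | Schedule: 17-24 h seeding, 75 min 37 °C dye, 30 min RT | Evaluation: % activation from peak over basal fluorescence ratio, DMSO-to-PEA scaled | Technique: Kinetic Fluo-8 calcium fluorescence | Benchmarks: Low control DMSO, high control PEA (EC100)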
# CRFBP-R2 agonist: agonists of CRF-BP/CRF-R2 complex, primary screen, cell-based, HEK293, calcium dye fluorescence, uHTS; calcium dye fluorescence (FLIPR); percent of saturating CRF peptide response; activation, % at 13.2 µM; 0.46% of 350,000 active;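 active = activation of at least 50%, plus an integration ratio under a set limit after plate pattern correction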;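 also: plate controls were neutral control wells without compound for no effect and CRF at EC100 for full effect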
# TAAR1 antag: human TAAR1 antagonists, primary screen, Fluo-8 calcium fluorescence, CHO RD-HGA16 cells; Trace amine-associated receptor 1 (Homo sapiens), Q96RJ0; antagonist; inhibition, % at 3 µM; 1.5% of 360,000 active; AID 624466, 2012;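 active = inhibition above a per-plate cutoff, the mean inhibition of test compounds on that plate plus 3 SD, cut at about 49% in these data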;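 also: 0% = DMSO plus EC80 beta-PEA response and 100% = DMSO alone without agonist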
#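 Test system: hTAAR1-expressing CHO RD-HGA16 cells, Gα16-coupled; Probe or stimulus: EC80 β-phenethylamine stimulus; Compound dosing: single nominal final test compound concentration of 3 µM; Timing: 140 s kinetic read after compound, 140 s after agonist; Signal: Fluo-8 calcium-sensitive fluorescence; Measure: % inhibition of agonist calcium response; Controls: DMSO and EC80 PEA controls.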
# CRFR2-BP antag: antagonists of CRF-BP/CRF-R2 complex, primary screen, cell-based, HEK293, calcium dye fluorescence, uHTS; CRF-induced calcium fluorescence; inhibition, % at 11.8 µM; 0.59% of 350,000 active; AID 588475, 2011;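 active = inhibition of the ligand-induced calcium signal above about 50% at the single tested concentration, limit read from the data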
# ANO1 activ: TMEM16A chloride channel activators or potentiators, primary screen, cell-based, HTS; 0.3% of 340,000 active; AID 623877, 2012; B-score at 10 µM; Anoctamin-1 (Mus musculus), Q8BHY3; HEK293 TMEM16A/YFP-H148Q/I152L, iodide quench fluorescence; hits give low values;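 active = fluorescence-ratio B-score plate-corrected deviation score at least 3 library SD below zero, with starting fluorescence score within 5 deviations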;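 also: channel opened by trigger with iodide after compound preincubation; score built on the fluorescence ratio of max minus min over baseline; more negative score means more quench and so TMEM16A activation or potentiation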
# TMEM16A inh: TMEM16A chloride channel inhibitors, primary screen, cell-based, HTS; Anoctamin-1 (Mus musculus), Q8BHY3; HEK293 TMEM16A/YFP iodide influx fluorescence, ionomycin; normalized B-score (activity score, 25-100; higher = stronger inhibition) at 10 µM; 1.2% of 310,000 active; AID 588511, 2011;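 active = ratio plate-corrected score three or more library SD toward inhibition, starting fluorescence score within five deviations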;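 also: score derived from kinetic fluorescence span divided by baseline fluorescence per well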
# * marks the source's active call; other numbers are inactive results; i = inactive; / = not tested or not shown.
SMILES,TAAR1 agonist,CRFBP-R2 agonist,TAAR1 antag,CRFR2-BP antag,ANO1 activ,TMEM16A inh
Cc1ccc(S(=O)(=O)N2[C@@H](c3cccc(Cl)c3)C(C(=O)O)=CC[C@H]2c2ccc(Cl)cc2)cc1,3.6,6.9,52.2*,19.6,i,100*
CCn1ncc(CN2CCCC(C(=O)Nc3cccc(-c4cc5ccccc5[nH]4)c3)C2)c1C (configuration not stated),40.7*,0.5,21.1,-15.0,i,i
O=C(CCc1ccccc1)NC1(Cc2ccccc2)CCN(CCCc2ccccc2)C1=O (configuration not stated),7.2,-1.8,55.3*,-5.9,i,/
Cc1ccc(C(=O)Nc2ccc(Oc3cccc(C(F)(F)F)c3)nc2)cc1,39.5*,2.4,32.3,-9.3,i,i
Cc1cccc(N2CCN(C(=O)/C=C/c3cccs3)CC2)c1C,-1.7,0.7,-2.0,-11.6,i,i
COc1ccc(NC(=O)CSc2nc3c(sc4ccccc43)c(=O)n2CCCN2CCCC2)cc1,/,0.2,/,-14.7,i,i
CCc1c(-c2ccc(OC)c(OC)c2)ncn1CCc1ccccc1OC,32.3,/,7.2,/,/,/
c1ccc(C2CN3CCSC3=N2)cc1 (configuration not stated),1.2,-2.4,-2.0,89.1*,i,i
O=C(CSCC(=O)N1CCN(c2ccccc2)CC1)Nc1nc(-c2ccc(Cl)s2)cs1,2.7,-3.1,18.4,-2.9,i,i
CSc1ccccc1NC(=O)C1CCCN(S(C)(=O)=O)C1 (configuration not stated),4.6,0.2,-10.6,-1.4,i,i
CCCCn1c(NC(=O)c2ccccc2Cl)c(C#N)c2nc3ccccc3nc21,5.2,31.0,38.2,-6.5,i,100*
O=c1c2ccccc2nnn1CSc1nc2ccccc2[nH]1,1.7,-6.2,5.2,19.4,-7.55*,i
Cc1noc(C)c1NC(=O)N(C)C[C@H]1Oc2ccc(NS(=O)(=O)c3ccc(F)cc3)cc2C(=O)N([C@H](C)CO)C[C@@H]1C,3.8,0.3,-6.3,3.1,i,/
Cc1ccc(CNC(=S)Nc2ccc3c(c2)c(=O)n(C)n3Cc2cccc(C(F)(F)F)c2)cc1,1.6,/,-0.6,/,/,/
Cc1cccc(NC(=O)N2C3CCCC2CC(NC(=O)C(C)(C)C)C3)c1 (configuration not stated),-0.2,-0.4,4.5,-6.6,i,i
NS(=O)(=O)c1ccc(CCNC(=O)c2ccc(Cn3c(=O)[nH]c4ccccc4c3=O)cc2)cc1,4.5,-0.1,5.5,-5.6,i,i
COC(=O)[C@H](Cc1ccccc1)NC(=O)NC(C)CCc1ccccc1 (some centres not stated),44.6*,32.3,13.1,9.3,i,i
COC(=O)c1ccccc1NC(=O)c1nc(S(=O)(=O)Cc2ccccc2)ncc1Cl,0.8,-0.9,-14.6,54.3*,i,i
Cc1ccccc1NS(=O)(=O)c1cc2c3c(c1)C(C)C(=O)N3CCC2 (configuration not stated),0.5,-1.2,-12.8,-2.4,i,i
O=c1c2ccccc2sn1-c1nccs1,46.6*,5.4,35.3,-9.7,i,/
O=C(Nc1ccccc1SCC1CSc2nc3ccccc3c(=O)n21)c1ccccc1 (configuration not stated),2.0,-3.1,5.8,66.6*,i,i
Cc1ccc(CSc2nnc(C(F)(F)F)n2Cc2ccc(F)cc2)cc1,/,0.5,/,-0.8,i,i
O=C(NCCc1cccs1)C12CN(Cc3ccccc3)CC1C(c1cccc([N+](=O)[O-])c1)=NO2 (configuration not stated),40.1*,1.3,0.2,-12.5,i,i
O=C(Nc1ccc(Cl)c(Cl)c1)N1CCOCC1,6.4,2.9,6.8,13.6,i,i
NC(=O)c1cc([N+](=O)[O-])ccc1NCC1CCCCC1,37.6*,0.1,-15.3,-6.2,i,i
SMILES,TAAR1 agonist,CRFBP-R2 agonist,TAAR1 antag,CRFR2-BP antag,ANO1 activ,TMEM16A inh
COc1ccc(OC)c(C(C(=O)NC2CCCCC2)N(C(=O)c2ccccn2)c2cccnc2)c1 (configuration not stated),-5.8,-1.1,10.6,-3.0,i,i
C#CCOCCOCCOCCNc1nc(N2CCN(C(=O)CCCCCCCCCCNC(=O)[C@H]([C@@H](C)CC)n3cc(CCCCCN)nn3)CC2)nc(N2CCN(C(=O)CCCCCCCCCCNC(=O)[C@H](CO)n3cc(CCCCCN)nn3)CC2)n1,/,76.6*,/,-41.8,-16.9*,25*
Cc1noc(C)c1C(=O)N1CCC1(C)C(=O)NS(=O)(=O)c1ccccc1C(F)(F)F (configuration not stated),5.4,/,-18.3,/,/,/
COc1ccc(N(Cc2nnc3n2CCCCC3)C(=O)Nc2ccccc2)cc1,-0.6,-1.1,12.3,-1.7,i,i
CCN(CC)S(=O)(=O)c1ccc(Cl)c(C(=O)OCC(=O)c2c(N)n(C)c(=O)n(C)c2=O)c1,8.1,2.4,19.8,17.0,i,i
Cc1cc(=O)oc(C)c1C(=O)NCC1COc2ccccc2O1 (configuration not stated),39.9*,0.1,-10.7,4.1,i,i
Cc1ccc(-n2cc(CNCCCn3ccnc3C)c(-c3ccc(F)cc3)n2)cc1,6.6,-0.7,1.0,-26.3,i,i
CCCn1c(=N)c(S(=O)(=O)c2ccccc2)cc2c(=O)n3ccccc3nc21,-0.8,-4.2,-13.8,110.3*,i,i
O=C(c1ccc(Br)cc1)N1CCCC(c2nc(-c3cccs3)no2)C1 (configuration not stated),1.5,-2.1,15.0,13.6,i,i
Cc1cccc(NC(=O)c2cccc([N+](=O)[O-])c2O)c1C,5.3,44.8,2.3,58.7*,i,/
Nc1nn2c(C(F)(F)F)cc(=O)[nH]c2c1N=Nc1cccc(F)c1,/,-7.4,/,87.0*,i,i
O=C(O)c1ccccc1-c1c2cc(I)c(=O)c(I)c-2oc2c(I)c(O)c(I)cc12,136.4*,242.8*,82.9*,-254.5,i,i
Cc1ccc(S(=O)(=O)NC(=O)C2CCCCC2)cc1,1.7,-0.1,3.3,30.3,i,/
CCCS(=O)(=O)N1CCC(C(=O)NCCCOC(C)C)CC1,4.4,2.5,-10.2,59.7*,i,i
COc1ccccc1NNC(=O)c1cc(C(C)(C)C)nn1Cc1ccccc1,2.5,-0.9,49.0*,4.7,i,i
